Assays:
[1] = system: Staphylococcus aureus; assay: Antimicrobial activity against Staphylococcus aureus Efs1 assessed as inhibition zone at 37 degC for 24 hrs by agar diffusion method; format: functional
In short: (§1)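 Each solution at 2.0 mM in DMSO:MeOH (1:9), 50 μL filled into 9 mm agar wells (Standard I Nutrient or Mueller Hinton II Agar). Incubation at 37 °C for 24 h. Inhibition zone diameter measured in mm; a partially clear zone or colonies inside the zone noted as p.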

[2] = system: Pseudomonas aeruginosa; assay: Antimicrobial activity against Pseudomonas aeruginosa K799/WT assessed as faint inhibition zone at 37 degC for 24 hrs by agar diffusion method; format: functional; in short: as §1
[3] = system: Pseudomonas aeruginosa; assay: Antimicrobial activity against Pseudomonas aeruginosa K799/61 assessed as inhibition zone at 37 degC for 24 hrs by agar diffusion method; format: functional; in short: as §1
[4] = system: Bacillus subtilis; assay: Antimicrobial activity against Bacillus subtilis ATCC 6633 assessed as partially clear inhibition zone at 37 degC for 24 hrs by agar diffusion method; format: functional
In short: (§2)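 Well diffusion: 50 μL of a 1.0 mM solution in DMSO:MeOH (1:9) filled into 9 mm wells cut in Standard I Nutrient Agar or Mueller Hinton II Agar. Plates incubated at 37 °C for 24 h, then growth inhibition zone read in mm. Partially clear zones, or colonies within the zone, recorded as p.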

[5] = system: Bacillus subtilis; assay: Antimicrobial activity against Bacillus subtilis ATCC 6633 assessed as inhibition zone at 37 degC for 24 hrs by agar diffusion method; format: functional; in short: as §2
[6] = system: Staphylococcus aureus; assay: Antimicrobial activity against methicillin-resistant Staphylococcus aureus 134/93 assessed as inhibition zone at 37 degC for 24 hrs by agar diffusion method; format: functional
In short: (§3)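 Agar well diffusion. Each 9 mm well in nutrient or Mueller Hinton II agar received 50 μL of a 2.0 mM solution in DMSO:MeOH (1:9). Plates were incubated at 37 °C for 24 h. The inhibition zone diameter was read in mm, including the 9 mm well. A "p" marks a partially clear zone or colonies inside the zone.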

[7] = system: Micrococcus luteus; assay: Antimicrobial activity against Micrococcus luteus ATCC 10240 assessed as inhibition zone at 37 degC for 24 hrs by agar diffusion method; format: functional; in short: as §2
[8] = system: Pseudomonas aeruginosa; assay: Antimicrobial activity against Pseudomonas aeruginosa K799/61 assessed as partially clear inhibition zone at 37 degC for 24 hrs by agar diffusion method; format: functional; in short: as §3
[9] = system: Escherichia coli; assay: Antimicrobial activity against Escherichia coli SG458 assessed as inhibition zone at 37 degC for 24 hrs by agar diffusion method; format: functional; in short: as §2
[10] = system: Staphylococcus aureus; assay: Antimicrobial activity against Staphylococcus aureus SG511 assessed as inhibition zone at 37 degC for 24 hrs by agar diffusion method; format: functional; in short: as §2
[11] = system: Mycolicibacterium vaccae; assay: Antimicrobial activity against Mycobacterium vaccae IMET assessed as inhibition zone at 37 degC for 24 hrs by agar diffusion method; format: functional; in short: as §2
[12] = system: Staphylococcus aureus; assay: Antimicrobial activity against Staphylococcus aureus Efs4 assessed as inhibition zone at 37 degC for 24 hrs by agar diffusion method; format: functional; in short: as §1
[13] = system: Enterococcus faecalis; assay: Antimicrobial activity against vancomycin-resistant Enterococcus faecalis 1528 assessed as inhibition zone at 37 degC for 24 hrs by agar diffusion method; format: functional; in short: as §3
[14] = system: Escherichia coli; assay: Antimicrobial activity against Escherichia coli SG458 assessed as inhibition zone at 5 ug/ml at 37 degC for 24 hrs by agar diffusion method; conditions: SG458, 24 h, read-out: IZ
[15] = system: Pseudomonas aeruginosa; assay: Antimicrobial activity against Pseudomonas aeruginosa K799/WT assessed as inhibition zone at 5 ug/ml at 37 degC for 24 hrs by agar diffusion method; conditions: read-out: IZ
[16] = system: Micrococcus luteus; assay: Antimicrobial activity against Micrococcus luteus ATCC 10240 assessed as inhibition zone at 5 ug/ml at 37 degC for 24 hrs by agar diffusion method; format: functional; conditions: ATCC 10240, 24 h, read-out: IZ
In short: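 Agar well diffusion with the control antibiotic dissolved in water at 5 μg/mL. 50 μL was placed in each 9 mm well in nutrient or Mueller Hinton II agar. Plates were incubated at 37 °C for 24 h, and the inhibition zone diameter was read in mm, including the well.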

[17] = system: Staphylococcus aureus; assay: Antimicrobial activity against Staphylococcus aureus Efs4 assessed as inhibition zone at 5 ug/ml at 37 degC for 24 hrs by agar diffusion method; conditions: Efs4, 24 h, read-out: IZ
[18] = system: Pseudomonas aeruginosa; assay: Antimicrobial activity against Pseudomonas aeruginosa K799/61 assessed as inhibition zone at 5 ug/ml at 37 degC for 24 hrs by agar diffusion method; conditions: K799/61, 24 h, read-out: IZ
[19] = system: Bacillus subtilis; assay: microbe, parasite or virus in culture; conditions: ATCC 6633, 24 h, read-out: IZ
[20] = system: Staphylococcus aureus; assay: Antimicrobial activity against Staphylococcus aureus Efs1 assessed as inhibition zone at 5 ug/ml at 37 degC for 24 hrs by agar diffusion method; conditions: Efs1, 24 h, read-out: IZ
[21] = system: Staphylococcus aureus; assay: microbe, parasite or virus in culture; conditions: 134/93, 24 h, read-out: IZ
[22] = system: Enterococcus faecalis; assay: microbe, parasite or virus in culture; conditions: Enterococcus faecalis, 1528, 24 h, read-out: IZ
[23] = system: Staphylococcus aureus; assay: Antimicrobial activity against Staphylococcus aureus SG511 assessed as inhibition zone at 5 ug/ml at 37 degC for 24 hrs by agar diffusion method; conditions: SG511, 24 h, read-out: IZ
[24] = system: Mycolicibacterium vaccae; assay: Antimicrobial activity against Mycobacterium vaccae IMET assessed as inhibition zone at 5 ug/ml at 37 degC for 24 hrs by agar diffusion method; format: functional; conditions: read-out: IZ
In short: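 Ciprofloxacin dissolved in water at 5 μg/mL and filled into 9 mm wells in nutrient or Mueller Hinton II agar. Plates held at 37 °C for 24 h, after which the growth inhibition zone was read in mm.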

[25] = system: Micrococcus luteus; assay: Antimicrobial activity against Micrococcus luteus ATCC 10240 assessed as unclear inhibition zone at 37 degC for 24 hrs by agar diffusion method; format: functional
In short: (§4)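 Agar well diffusion. Each 9 mm well in nutrient or Mueller Hinton II agar received 50 μL of a 1.0 mM solution in DMSO:MeOH (1:9). Plates were incubated at 37 °C for 24 h. The inhibition zone diameter was read in mm, including the well. A "p" marks a partially clear zone or colonies inside the zone.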

[26] = system: Staphylococcus aureus; assay: Antimicrobial activity against Staphylococcus aureus Efs1 assessed as partially clear inhibition zone at 37 degC for 24 hrs by agar diffusion method; format: functional; in short: as §3
[27] = system: Staphylococcus aureus; assay: Antimicrobial activity against Staphylococcus aureus Efs4 assessed as partially clear inhibition zone at 37 degC for 24 hrs by agar diffusion method; format: functional; in short: as §3
[28] = system: Pseudomonas aeruginosa; assay: Antimicrobial activity against Pseudomonas aeruginosa K799/WT assessed as partially clear inhibition zone at 37 degC for 24 hrs by agar diffusion method; format: functional; in short: as §3
[29] = system: Escherichia coli; assay: Antimicrobial activity against Escherichia coli SG458 assessed as partially clear inhibition zone at 37 degC for 24 hrs by agar diffusion method; format: functional; in short: as §4
[30] = system: Pseudomonas aeruginosa; assay: Antimicrobial activity against Pseudomonas aeruginosa K799/61 assessed as faint inhibition zone at 37 degC for 24 hrs by agar diffusion method; format: functional; in short: as §3
[31] = system: Micrococcus luteus; assay: Antimicrobial activity against Micrococcus luteus ATCC 10240 assessed as partially clear inhibition zone at 37 degC for 24 hrs by agar diffusion method; format: functional; in short: as §4
[32] = system: Pseudomonas aeruginosa; assay: Antimicrobial activity against Pseudomonas aeruginosa K799/WT assessed as inhibition zone at 37 degC for 24 hrs by agar diffusion method; format: functional; in short: as §1

Row | Structure (SMILES) | inhibition zone (IZ) [1] | inhibition zone (IZ) [2] | inhibition zone (IZ) [3] | inhibition zone (IZ) [4] | inhibition zone (IZ) [5] | inhibition zone (IZ) [6] | inhibition zone (IZ) [7] | inhibition zone (IZ) [9] | inhibition zone (IZ) [10] | inhibition zone (IZ) [11] | inhibition zone (IZ) [12] | inhibition zone (IZ) [13] | inhibition zone (IZ) [25] | inhibition zone (IZ) [27] | inhibition zone (IZ) [29] | inhibition zone (IZ) [30] | also measured
1 | CC(=O)OC[C@H]1CN(c2ccc(N3CCN(C(=O)OCC4=C(C(=O)O)N5C(=O)[C@@H](NC(=O)Cc6ccccc6)[C@H]5SC4)CC3)c(F)c2)C(=O)O1 | 40 mm | 17 mm | 22 mm | 47 mm | 43 mm | 27 mm | 42 mm | 33 mm | 36 mm | 44 mm | 31 mm | 26 mm |  |  |  |  | inhibition zone (IZ) [8]: 31 mm
2 | O=C(O)c1cn(C2CC2)c2cc(N3CCNCC3)c(F)cc2c1=O [CIPROFLOXACIN] |  |  |  |  |  |  |  |  |  |  |  |  |  |  |  |  | zone of inhibition at 5 µg/mL [14]: 34 mm; zone of inhibition at 5 µg/mL [15]: 29 mm; zone of inhibition at 5 µg/mL [16]: 0 mm; zone of inhibition at 5 µg/mL [17]: 0 mm; zone of inhibition at 5 µg/mL [18]: 35 mm; zone of inhibition at 5 µg/mL [19]: 31 mm; zone of inhibition at 5 µg/mL [20]: 0 mm; zone of inhibition at 5 µg/mL [21]: 0 mm; zone of inhibition at 5 µg/mL [22]: 15 mm; zone of inhibition at 5 µg/mL [23]: 18 mm; zone of inhibition at 5 µg/mL [24]: 23 mm
3 | CC(=O)OCC1=C(C(=O)O)N2C(=O)[C@@H](NC(=O)Cc3ccccc3)[C@H]2SC1 [CEFALORAM] | 43 mm | 11 mm | 23 mm | 52 mm | 46 mm | 13 mm | 38 mm | 35 mm | 39 mm | 0 mm | 35 mm | 23 mm | 44 mm |  |  |  | 
4 | CC(=O)NC[C@H]1CN(c2ccc(N3CCNCC3)c(F)c2)C(=O)O1 | 31 mm | 18 mm | 20 mm |  | 26 mm | 25 mm | 23 mm |  | 18 mm | 35 mm | 14 mm | 25 mm | 30 mm | 18 mm | 14 mm | 30 mm | inhibition zone (IZ) [26]: 35 mm; inhibition zone (IZ) [28]: 11 mm
5 | CC(=O)OC[C@H]1CN(c2ccc(N3CCNCC3)c(F)c2)C(=O)O1 | 31 mm | 15 mm | 16 mm | 26 mm | 24 mm | 29 mm |  |  | 21 mm | 42 mm | 19 mm | 25 mm | 40 mm | 23 mm | 13 mm | 26 mm | inhibition zone (IZ) [31]: 31 mm
6 | CC(=O)NC[C@H]1CN(c2ccc(N3CCN(C(=O)OCC4=C(C(=O)O)N5C(=O)[C@@H](NC(=O)Cc6ccccc6)[C@H]5SC4)CC3)c(F)c2)C(=O)O1 | 40 mm | 20 mm | 24 mm | 45 mm | 42 mm | 17 mm | 38 mm | 33 mm | 34 mm | 30 mm | 30 mm | 23 mm |  |  |  | 33 mm | inhibition zone (IZ) [31]: 42 mm; inhibition zone (IZ) [28]: 15 mm
7 | CC(=O)NC[C@H]1CN(c2ccc(N3CCOCC3)c(F)c2)C(=O)O1 [LINEZOLID] | 34 mm |  |  | 37 mm | 33 mm | 42 mm | 38 mm | 23 mm | 35 mm | 52 mm | 35 mm | 34 mm | 45 mm | 39 mm | 28 mm |  | inhibition zone (IZ) [26]: 39 mm; inhibition zone (IZ) [8]: 10 mm; inhibition zone (IZ) [32]: 0 mm

Source: ChEMBL document CHEMBL3217698, “Syntheses and biological evaluation of new cephalosporin-oxazolidinone conjugates” (2010)
